From ChEMBL document CHEMBL5058577, “EUbOPEN Chemogenomics Library 2 (Multiplex)” (2022)

Tested on: HEK-293T
Test: Multiplex assay against HEK293T
Assay type: toxicity, cell-based
Conditions: human
Method in brief: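 Cells stained live at seeding with Hoechst33342, BioTracker Green Microtubule Cytoskeleton Dye, MitoTracker Red and Annexin V Alexa Fluor 680 were imaged on a CQ1 microscope at 37°C and 5% CO2 after compound addition. Their classification by CellPathfinder machine-learning gating ran from Hoechst high-intensity objects versus normal cells, to healthy, pyknosed or fragmented nuclei among normal cells, to mitotic or apoptotic among pyknosed cells. Tubulin, mitochondrial-mass and membrane-permeability phenotypes are per cents of healthy-nucleus cells.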

[1] = 12 h, 1 µM, compound concentration 1 uM, replicate 1
[2] = 12 h, 1 µM, compound concentration 1 uM, replicate 2
[3] = 12 h, 10 µM, compound concentration 10 uM, replicate 1
[4] = 12 h, 10 µM, compound concentration 10 uM, replicate 2
[5] = 24 h, 1 µM, compound concentration 1 uM, replicate 1
[6] = 24 h, 1 µM, compound concentration 1 uM, replicate 2
[7] = 24 h, 10 µM, compound concentration 10 uM, replicate 1
[8] = 24 h, 10 µM, compound concentration 10 uM, replicate 2
[9] = 48 h, 1 µM, compound concentration 1 uM, replicate 1
[10] = 48 h, 1 µM, compound concentration 1 uM, replicate 2
[11] = 48 h, 10 µM, compound concentration 10 uM, replicate 1
[12] = 48 h, 10 µM, compound concentration 10 uM, replicate 2

COc1ccc2c(c1)C(C(=O)N(Cc1ccc(N(C)C)cc1)c1ccc(C(C)C)cc1)CCC2.Cl (configuration not stated)
Population Apoptotic (%) [1]: 30%
Population Fragmented Nuclei (%) [1]: 6%
Population Healthy Nuclei (%) [1]: 80%
Population Hoechst High Intensity Objects (%) [1]: 7%
Population Membrane Permeable-Phenotype (%) [1]: 0%
Population Mitochondria Different-Phenotype (%) [1]: 39%
Population Mitotic Cells (%) [1]: 70%
Population Normal (%) [1]: 92%
Population Pyknosed Nuclei (%) [1]: 13%
Population Tubulin-Different-Phenotype (%) [1]: 27%
Total Cell Count [1]: 413
Population Apoptotic (%) [2]: 43%
Population Fragmented Nuclei (%) [2]: 5%
Population Healthy Nuclei (%) [2]: 79%
Population Hoechst High Intensity Objects (%) [2]: 4%
Population Mitochondria Different-Phenotype (%) [2]: 61%
Population Mitotic Cells (%) [2]: 56%
Population Normal (%) [2]: 95%
Population Pyknosed Nuclei (%) [2]: 14%
Population Tubulin-Different-Phenotype (%) [2]: 23%
Total Cell Count [2]: 330
Population Apoptotic (%) [3]: 60%
Population Fragmented Nuclei (%) [3]: 9%
Population Healthy Nuclei (%) [3]: 78%
Population Hoechst High Intensity Objects (%) [3]: 10%
Population Membrane Permeable-Phenotype (%) [3]: 0%
Population Mitochondria Different-Phenotype (%) [3]: 60%
Population Mitotic Cells (%) [3]: 39%
Population Normal (%) [3]: 89%
Population Pyknosed Nuclei (%) [3]: 11%
Population Tubulin-Different-Phenotype (%) [3]: 64%
Total Cell Count [3]: 383
Population Apoptotic (%) [4]: 63%
Population Fragmented Nuclei (%) [4]: 4%
Population Healthy Nuclei (%) [4]: 77%
Population Hoechst High Intensity Objects (%) [4]: 6%
Population Mitochondria Different-Phenotype (%) [4]: 75%
Population Mitotic Cells (%) [4]: 36%
Population Normal (%) [4]: 93%
Population Pyknosed Nuclei (%) [4]: 17%
Population Tubulin-Different-Phenotype (%) [4]: 57%
Total Cell Count [4]: 361
Population Apoptotic (%) [5]: 31%
Population Fragmented Nuclei (%) [5]: 9%
Population Healthy Nuclei (%) [5]: 81%
Population Hoechst High Intensity Objects (%) [5]: 3%
Population Membrane Permeable-Phenotype (%) [5]: 0%
Population Mitochondria Different-Phenotype (%) [5]: 20%
Population Mitotic Cells (%) [5]: 68%
Population Normal (%) [5]: 96%
Population Pyknosed Nuclei (%) [5]: 8%
Population Tubulin-Different-Phenotype (%) [5]: 13%
Total Cell Count [5]: 567
Population Apoptotic (%) [6]: 60%
Population Fragmented Nuclei (%) [6]: 7%
Population Healthy Nuclei (%) [6]: 79%
Population Hoechst High Intensity Objects (%) [6]: 6%
Population Mitochondria Different-Phenotype (%) [6]: 33%
Population Mitotic Cells (%) [6]: 40%
Population Normal (%) [6]: 93%
Population Pyknosed Nuclei (%) [6]: 13%
Population Tubulin-Different-Phenotype (%) [6]: 11%
Total Cell Count [6]: 399
Population Apoptotic (%) [7]: 35%
Population Fragmented Nuclei (%) [7]: 9%
Population Healthy Nuclei (%) [7]: 73%
Population Hoechst High Intensity Objects (%) [7]: 10%
Population Membrane Permeable-Phenotype (%) [7]: 1%
Population Mitochondria Different-Phenotype (%) [7]: 51%
Population Mitotic Cells (%) [7]: 64%
Population Normal (%) [7]: 89%
Population Pyknosed Nuclei (%) [7]: 17%
Population Tubulin-Different-Phenotype (%) [7]: 70%
Total Cell Count [7]: 409
Population Apoptotic (%) [8]: 45%
Population Fragmented Nuclei (%) [8]: 7%
Population Healthy Nuclei (%) [8]: 76%
Population Hoechst High Intensity Objects (%) [8]: 6%
Population Membrane Permeable-Phenotype (%) [8]: 0%
Population Mitochondria Different-Phenotype (%) [8]: 60%
Population Mitotic Cells (%) [8]: 55%
Population Normal (%) [8]: 93%
Population Pyknosed Nuclei (%) [8]: 16%
Population Tubulin-Different-Phenotype (%) [8]: 60%
Total Cell Count [8]: 389
Population Apoptotic (%) [9]: 20%
Population Fragmented Nuclei (%) [9]: 12%
Population Healthy Nuclei (%) [9]: 80%
Population Hoechst High Intensity Objects (%) [9]: 1%
Population Membrane Permeable-Phenotype (%) [9]: 1%
Population Mitochondria Different-Phenotype (%) [9]: 10%
Population Mitotic Cells (%) [9]: 79%
Population Normal (%) [9]: 98%
Population Pyknosed Nuclei (%) [9]: 6%
Population Tubulin-Different-Phenotype (%) [9]: 10%
Total Cell Count [9]: 968
Population Apoptotic (%) [10]: 46%
Population Healthy Nuclei (%) [10]: 81%
Population Hoechst High Intensity Objects (%) [10]: 4%
Population Membrane Permeable-Phenotype (%) [10]: 0%
Population Mitochondria Different-Phenotype (%) [10]: 17%
Population Mitotic Cells (%) [10]: 53%
Population Normal (%) [10]: 95%
Population Tubulin-Different-Phenotype (%) [10]: 15%
Total Cell Count [10]: 631
Population Apoptotic (%) [11]: 59%
Population Fragmented Nuclei (%) [11]: 15%
Population Healthy Nuclei (%) [11]: 75%
Population Hoechst High Intensity Objects (%) [11]: 9%
Population Membrane Permeable-Phenotype (%) [11]: 6%
Population Mitochondria Different-Phenotype (%) [11]: 25%
Population Mitotic Cells (%) [11]: 40%
Population Normal (%) [11]: 90%
Population Pyknosed Nuclei (%) [11]: 9%
Population Tubulin-Different-Phenotype (%) [11]: 53%
Total Cell Count [11]: 558
Population Apoptotic (%) [12]: 36%
Population Fragmented Nuclei (%) [12]: 11%
Population Healthy Nuclei (%) [12]: 79%
Population Hoechst High Intensity Objects (%) [12]: 3%
Population Membrane Permeable-Phenotype (%) [12]: 2%
Population Mitochondria Different-Phenotype (%) [12]: 24%
Population Mitotic Cells (%) [12]: 63%
Population Normal (%) [12]: 96%
Population Pyknosed Nuclei (%) [12]: 8%
Population Tubulin-Different-Phenotype (%) [12]: 50%
Total Cell Count [12]: 482
